We go through 24 compounds from ChEMBL document CHEMBL4680131, “Fangchinoline derivatives induce cell cycle arrest and apoptosis in human leukemia cell lines via suppression of the PI3K/AKT and MAPK signaling pathway” (Eur J Med Chem, 2020).

One may read the IC50 as the concentration at which inhibition is half-maximal.

SMILES strings stand for the structures. A value given as a limit tells only on which side of the number the result lay.

Type in all cases: functional, cell-based
Assay [1] deals with MCF7. As to the kind of experiment: Cytotoxicity against human MCF-7 cells assessed as reduction in cell viability incubated for 48 hrs by MTT assay. As to conditions: MCF7, 48 h. In outline:
(§1)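 MTT viability after 48 h exposure. Cells (1×10^4/well) were allowed 24 h at 37 °C before dosing. Leukemia lines were grown in RPMI and breast lines in high-glucose DMEM, each with 5% FBS under 5% CO2. MTT was added for 4 h, formazan dissolved in DMSO, and absorbance read at 490 nm. Triplicate wells; values averaged over at least 3 independent experiments.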
On the technique in general: Tetrazolium dyes change colour on reduction, which living cells bring about.

In assay [2] the test system is MDA-MB-231. Put plainly: Cytotoxicity against human MDA-MB-231 cells assessed as reduction in cell viability incubated for 48 hrs by MTT assay. As to conditions: MDA-MB-231, 48 h. The method, boiled down: as §1
The test system of assay [3] is HEL. Put plainly: Cytotoxicity against human HEL cells assessed as reduction in cell viability incubated for 48 hrs by MTT assay. In outline:
as §1

The subject of assay [4] is K562. As to the kind of experiment: Cytotoxicity against human K562 cells assessed as reduction in cell viability incubated for 48 hrs by MTT assay. The conditions noted are these: K562, 48 h. In outline: as §1

For `CCCCCC(=O)Oc1c(OC)cc2c3c1Oc1cc4c(cc1OC)CCN(C)[C@H]4Cc1ccc(cc1)Oc1cc(ccc1OC)C[C@@H]3N(C)CC2`, the IC50 in assay [1] was determined as 12 µM; in assay [2], 11.3 µM; in assay [3], 21 µM; in assay [4], 13.3 µM.
Take `COc1ccc2cc1Oc1ccc(cc1)C[C@H]1c3cc(c(OC)cc3CCN1C)Oc1c(OC(=O)N3CCCOC3)c(OC)cc3c1[C@H](C2)N(C)CC3`: the IC50 worked out at 25.2 µM in assay [1], 15.1 µM in assay [2], 40.2 µM in assay [3] and 15.9 µM in assay [4].
Turning to `C=CCCCCCCCCC(=O)Oc1c(OC)cc2c3c1Oc1cc4c(cc1OC)CCN(C)[C@H]4Cc1ccc(cc1)Oc1cc(ccc1OC)C[C@@H]3N(C)CC2`, the IC50 in assay [1] is 8.57 µM; in assay [2], 13 µM; in assay [3], 15.7 µM; in assay [4] it was 10.4 µM.
Turning to `COc1ccc2cc1Oc1ccc(cc1)C[C@H]1c3cc(c(OC)cc3CCN1C)Oc1c(OC(=O)c3cccc4ccccc34)c(OC)cc3c1[C@H](C2)N(C)CC3`, the IC50 was found to be 8.19 µM in assay [1], 16.5 µM in assay [2], 3.46 µM in assay [3] and 4.59 µM in assay [4].
In the case of `COc1ccc2cc1Oc1ccc(cc1)C[C@H]1c3cc(c(OC)cc3CCN1C)Oc1c(OC(=O)c3ccccc3Cl)c(OC)cc3c1[C@H](C2)N(C)CC3`, the IC50 stood at 6.26 µM in assay [1], 5.41 µM in assay [2], 3.22 µM in assay [3] and 3.58 µM in assay [4].
For the compound `COc1ccc2cc1Oc1ccc(cc1)C[C@H]1c3cc(c(OC)cc3CCN1C)Oc1c(OC(=O)C3CC3)c(OC)cc3c1[C@H](C2)N(C)CC3`, the IC50 was more than 100 µM in assay [1], 13.5 µM in assay [2], 21.3 µM in assay [3] and 17.5 µM in assay [4].
With `COc1ccc2cc1Oc1ccc(cc1)C[C@H]1c3cc(c(OC)cc3CCN1C)Oc1c(OC(=O)CCCl)c(OC)cc3c1[C@H](C2)N(C)CC3`, the IC50 in assay [1] is 18.8 µM; in assay [2] it was 9.47 µM; in assay [3], 4.84 µM; in assay [4], 6.47 µM.
Consider `COc1ccc2cc1Oc1ccc(cc1)C[C@H]1c3cc(c(OC)cc3CCN1C)Oc1c(OC(=O)CCl)c(OC)cc3c1[C@H](C2)N(C)CC3`, for which the IC50 in assay [1] was found to be 30.1 µM; in assay [2], 10 µM; in assay [3], 10.8 µM; in assay [4], 12.3 µM.
As for `CCN(C)C(=O)Oc1c(OC)cc2c3c1Oc1cc4c(cc1OC)CCN(C)[C@H]4Cc1ccc(cc1)Oc1cc(ccc1OC)C[C@@H]3N(C)CC2`, the IC50 in assay [1] is 20.6 µM; in assay [2], 9.89 µM; in assay [3] it was 3.46 µM; in assay [4], 5.89 µM.
With `COc1ccc2cc1Oc1ccc(cc1)C[C@H]1c3cc(c(OC)cc3CCN1C)Oc1c(OC(=O)/C=C/c3ccccc3)c(OC)cc3c1[C@H](C2)N(C)CC3`, the IC50 in assay [1] is 16.1 µM; in assay [2], 7.9 µM; in assay [3] it was 10.2 µM; in assay [4] it was 9.43 µM.
As to `COc1ccc2cc1Oc1ccc(cc1)C[C@H]1c3cc(c(OC)cc3CCN1C)Oc1c(OC(=O)c3cccc(Cl)c3)c(OC)cc3c1[C@H](C2)N(C)CC3`, the IC50 came out at 4.42 µM in assay [1], 8.03 µM in assay [2], 4.26 µM in assay [3] and 3.79 µM in assay [4].
Consider `COc1ccc2cc1Oc1ccc(cc1)C[C@H]1c3cc(c(OC)cc3CCN1C)Oc1c(OC(=O)c3ccc(Cl)cc3)c(OC)cc3c1[C@H](C2)N(C)CC3`, for which the IC50 in assay [1] came out at 8.63 µM; in assay [2], 7.55 µM; in assay [3] it was 2.81 µM; in assay [4], 2.8 µM.
With `COc1ccc2cc1Oc1ccc(cc1)C[C@H]1c3cc(c(OC)cc3CCN1C)Oc1c(OC(=O)N3c4ccccc4Sc4ccccc43)c(OC)cc3c1[C@H](C2)N(C)CC3`, the IC50 was 20.7 µM in assay [1], 10.1 µM in assay [2], 17.6 µM in assay [3] and 12.4 µM in assay [4].
For `COc1ccc2cc1Oc1ccc(cc1)C[C@H]1c3cc(c(OC)cc3CCN1C)Oc1c(OC(=O)c3ccc(Cl)cc3Cl)c(OC)cc3c1[C@H](C2)N(C)CC3`, the IC50 in assay [1] is more than 100 µM; in assay [2] it was 28 µM; in assay [3], 10.2 µM; in assay [4] it was 6.11 µM.
For `COc1ccc2cc1Oc1ccc(cc1)C[C@H]1c3cc(c(OC)cc3CCN1C)Oc1c(OC)c(OC)cc3c1[C@H](C2)N(C)CC3` [FANCHININ], the IC50 was determined as 19.6 µM in assay [1], 18.4 µM in assay [2], 19.7 µM in assay [3] and 6.43 µM in assay [4].
In the case of `CCN(CC)C(=O)Oc1c(OC)cc2c3c1Oc1cc4c(cc1OC)CCN(C)[C@H]4Cc1ccc(cc1)Oc1cc(ccc1OC)C[C@@H]3N(C)CC2`, the IC50 in assay [1] came out at 23.7 µM; in assay [2], 9.04 µM; in assay [3], 2.98 µM; in assay [4] it was 3.74 µM.
Turning to `COc1ccc2cc1Oc1ccc(cc1)C[C@H]1c3cc(c(OC)cc3CCN1C)Oc1c(OC(=O)c3c(Cl)cc(Cl)cc3Cl)c(OC)cc3c1[C@H](C2)N(C)CC3`, the IC50 in assay [1] amounted to 18.2 µM; in assay [2] it was 23 µM; in assay [3] it was 7.65 µM; in assay [4], 7.6 µM.
As for `COc1ccc2cc1Oc1ccc(cc1)C[C@H]1c3cc(c(OC)cc3CCN1C)Oc1c(OC(=O)c3ccc(Br)cc3)c(OC)cc3c1[C@H](C2)N(C)CC3`, the IC50 amounted to 6.84 µM in assay [1], 5.58 µM in assay [2], 2.31 µM in assay [3] and 3.06 µM in assay [4].
With `C=CC(=O)Oc1c(OC)cc2c3c1Oc1cc4c(cc1OC)CCN(C)[C@H]4Cc1ccc(cc1)Oc1cc(ccc1OC)C[C@@H]3N(C)CC2`, the IC50 in assay [1] is 7.28 µM; in assay [2], 5.03 µM; in assay [3] it was 4.27 µM; in assay [4] it was 6.77 µM.
As for `COc1ccc2cc1Oc1ccc(cc1)C[C@H]1c3cc(c(OC)cc3CCN1C)Oc1c(OC(=O)C=C(C)C)c(OC)cc3c1[C@H](C2)N(C)CC3`, the IC50 in assay [1] was more than 100 µM; in assay [2], 10.3 µM; in assay [3], 5.16 µM; in assay [4], 5.39 µM.
For `COc1ccc2cc1Oc1ccc(cc1)C[C@H]1c3cc(c(OC)cc3CCN1C)Oc1c(OC(=O)c3ccc(Cl)c(Cl)c3)c(OC)cc3c1[C@H](C2)N(C)CC3` the same measures were 10.8 µM, 18.3 µM, 4.56 µM and 8.52 µM.
Turning to `COc1ccc2cc1Oc1ccc(cc1)C[C@H]1c3cc(c(OC)cc3CCN1C)Oc1c(OC(=O)CBr)c(OC)cc3c1[C@H](C2)N(C)CC3`, the IC50 came to 22.1 µM in assay [1], 17.8 µM in assay [2], 25.9 µM in assay [3] and 14.3 µM in assay [4].
Regarding `COc1ccc2cc1Oc1ccc(cc1)C[C@H]1c3cc(c(OC)cc3CCN1C)Oc1c(OC(=O)CCCCl)c(OC)cc3c1[C@H](C2)N(C)CC3`, the IC50 in assay [1] amounted to 12.4 µM; in assay [2], 8.68 µM; in assay [3], 7.86 µM; in assay [4], 6.55 µM.
For `COc1ccc2cc1Oc1ccc(cc1)C[C@H]1c3cc(c(OC)cc3CCN1C)Oc1c(OC(=O)C(Cl)(Cl)Cl)c(OC)cc3c1[C@H](C2)N(C)CC3` the same measures were 7.14 µM, 4.05 µM, 3.54 µM and 3.3 µM.
